Published values gathered from unrelated publications.
Protocols differ between the studies behind these lines.
CYP2D6: Cytochrome P450 2D6 (CYP2D6, Homo sapiens, UniProt P10635)

SMILES | target or system | assay | test system | conditions | quantity | value
Cc1nc(-c2cnc(NC(C)C)n(C)c2=O)ccc1Oc1ccnc(-c2cnn(C)c2)c1 | – | – | male beagle dog, plasma | oral, 10 mg/kg | AUC(0-t) | 19500 ng·h/mL
COc1cc2c3c(n(CCCN4CCOCC4)c(=O)c2cc1OC)-c1cc2c(cc1C3=O)OCO2 | – | – | male beagle dog, plasma | intravenous, 10 mg/m², infusion | AUC(0-inf) | 383 ng·h/mL
C[C@@H]1CCC[C@H](n2cnc(-c3cc(Cl)ccc3-n3cc(Cl)nn3)cc2=O)c2cc(ccn2)-c2c(cnn2C(F)F)NC1=O | – | – | male rabbit, plasma | intravenous, 0.8 mg/kg | Vd | 1.4 L/kg
CC(C)(O)c1coc(S(=O)(=O)NC(=O)Nc2c3c(cc4c2CCC4)CCC3)c1 | J774.A1 | cell growth or viability, MTT | – | 10 µM, 4 h | viability | 94.9%
NC(=S)NN=C(CS(=O)(=O)c1ccccc1)c1ccc(F)cc1 | WM 266-4 | cell growth or viability, MTT | – | 1.6 µg, 48 h | viability | 48.6%
CC[C@@H]1CN(C(=O)NCC(F)(F)F)C[C@@H]1c1cnc2cnc3[nH]ccc3n12 | – | – | beagle dog, plasma | oral, 1 mg/kg, single dose | AUC(0-t) | 558 ng·h/mL
COC(=O)C1CCN(C(=O)c2ccc(N(CCCO)Cc3cnc4nc(N)nc(N)c4n3)cc2)CC1 | CYP2D6 | enzyme activity, inhibitor, luciferase | – | 10 µM | inhibition | -27.1%
CNC(=O)c1cc(Oc2ccc(NC(=O)Nc3ccc(Cl)c(C(F)(F)F)c3)cc2)ccn1 | WM 266-4 | cell growth or viability, MTT | – | 1.6 µg, 48 h | viability | 58.5%
COCCc1ccc(OCC(O)CNC(C)C)cc1 (stereo not shown) | CYP2D6 | – | human, plasma | oral, 100 mg, single dose, healthy volunteers | AUC(0-t) | 758 ng·h/mL
Cc1ccc(C(CS(=O)(=O)c2ccccc2)=NNc2nc(C)c(N=Nc3cccc(C)c3)s2)cc1 | WM 266-4 | cell growth or viability, MTT | – | 1.6 µg, 48 h | viability | 52.6%
O=C(NCCN1CCCC1)c1cc(-c2ccc(CN3CCOCC3)cc2)nc2ccc(F)cc12 | – | – | male beagle dog, blood | oral, 3 mg/kg | half-life | 20 h
Cc1ccc(C(CS(=O)(=O)c2ccccc2)=NNc2nc(-c3ccc(OCCCCOc4ccc(-c5csc(NN=C(CS(=O)(=O)c6ccccc6)c6ccc(C)cc6)n5)cc4)cc3)cs2)cc1 | WM 266-4 | cell growth or viability, MTT | – | 1.6 µg, 48 h | viability | 64.3%
Nc1nc(N)c2nc(C(=O)NCc3ccccc3)cnc2n1 | CYP2D6 | enzyme activity, inhibitor, luciferase | – | 10 µM | inhibition | 105%
